Data on 16 molecules can be found in ChEMBL document CHEMBL1828617, “The activity of dispiro peroxides against Fasciola hepatica” (2011).

Molecules are shown by their SMILES. Activity calls are given as the source filed them. The calls are words filed in the database; no cut-off is given here.

One experiment has as its system Fasciola hepatica. Briefly: Antiparasitic activity against Fasciola hepatica infected in rat assessed as cure rate at 100 mg/kg, po administered as single dose measured after 6 days post treatment. It counts as functional, organism-based. More on the design: dose 100 mg/kg. A digest of the protocol: (§1)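 Rats harbouring adult F. hepatica, treated at 8–13 weeks post-infection with a single oral dose given as a suspension in 7% (v/v) Tween 80 and 3% (v/v) EtOH. Killed at day 6 post-treatment. Adult flukes recovered from bile ducts and livers. Worm burden reduction taken from mean total worm burdens of treated versus untreated control rats. Cures = rats cured/rats treated. Significance by Kruskal-Wallis test.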
`O=C(O)C[C@H]1CC[C@]2(CC1)OOC1(O2)C2CC3CC(C2)CC1C3` (some centres undefined): the outcome was Active.

In the case of `O=C(O)[C@H]1CC[C@@]2(CC1)OOC1(CCCCC1)O2`, the outcome was inactive.

With `O=C(O)C1CCC2(CC1)OOC1(CCCCC1)OO2`, the result was Active.

For the molecule `O=C(O)C[C@H]1CC[C@]2(CC1)COC1(OO2)C2CC3CC(C2)CC1C3` (some centres undefined), the result was Active.

In the case of `O=C(O)[C@H]1CC[C@]2(CC1)OO[C@]1(O2)C2CC3CC(C2)CC1C3`, the outcome was inactive.

Regarding `O=C(O)c1ccc(C2CCC3(CC2)OOC2(O3)C3CC4CC(C3)CC2C4)cc1` (centres undefined), the result was Active.

As for `O=C(O)C1CCC2(CC1)OOC1(OO2)C2CC3CC(C2)CC1C3` (centres undefined), the result was Active.

Take `O=C(O)c1ccc([C@H]2CC[C@]3(CC2)COC2(OO3)C3CC4CC(C3)CC2C4)cc1` (some centres undefined): the result was Active.

On to `O=C(O)[C@H]1CC[C@]2(CC1)COC1(CCCCC1)OO2`, for which the outcome was Active.

For the molecule `O=C(O)CC1CCC2(CC1)OOC1(CCCCC1)OO2`, the result was inactive.

With `O=C(O)CC1CCC2(CC1)OCC1(OO2)C2CC3CC(C2)CC1C3` (centres undefined), the result was inactive.

On to `O=C(O)CC1CCC2(CC1)OOC1(OO2)C2CC3CC(C2)CC1C3` (centres undefined), for which the result was Active.

The subject of another experiment is Fasciola hepatica. The experiment is described as follows: Antiparasitic activity against Fasciola hepatica infected in rat assessed as reduction in worm burden at 50 mg/kg, po administered as single dose measured after 6 days post treatment. It counts as functional. Also noted: scale not given: the % may be the effect or the level left. A digest of the protocol:
as §1
Take `O=C(O)C1CCC2(CC1)OOC1(CCCCC1)OO2`: the Activity is 61%.

As to `O=C(O)C[C@H]1CC[C@]2(CC1)COC1(OO2)C2CC3CC(C2)CC1C3` (some centres undefined), the Activity was 100%.

Turning to `O=C(O)c1ccc(C2CCC3(CC2)OOC2(O3)C3CC4CC(C3)CC2C4)cc1` (centres undefined), the Activity was determined as 19%.

Consider `O=C(O)C1CCC2(CC1)OOC1(OO2)C2CC3CC(C2)CC1C3` (centres undefined), for which the Activity is recorded as 48%.

`O=C(O)c1ccc([C@H]2CC[C@]3(CC2)COC2(OO3)C3CC4CC(C3)CC2C4)cc1` (some centres undefined): the Activity came out at 100%.

On to `O=C(O)[C@H]1CC[C@]2(CC1)COC1(CCCCC1)OO2`, for which the Activity is 71%.

With `O=C(O)CC1CCC2(CC1)OOC1(OO2)C2CC3CC(C2)CC1C3` (centres undefined), the Activity was found to be 100%.

For a further experiment, the system named is Fasciola hepatica. Briefly: Antiparasitic activity against Fasciola hepatica infected in rat assessed as reduction in worm burden at 100 mg/kg, po administered as single dose measured after 6 days post treatment. It counts as functional. More on the design: scale not given: the % may be the effect or the level left. A digest of the protocol:
as §1
As for `O=C(O)C[C@H]1CC[C@]2(CC1)OOC1(O2)C2CC3CC(C2)CC1C3` (some centres undefined), the Activity was determined as 100%.

As for `O=C(O)[C@H]1CC[C@@]2(CC1)OOC1(CCCCC1)O2`, the Activity was found to be 26%.

For `O=C(O)[C@H]1CC[C@]2(CC1)COC1(OO2)C2CC3CC(C2)CC1C3` (some centres undefined), the Activity was found to be 61%.

`O=C(O)C1CCC2(CC1)OOC1(CCCCC1)OO2`: the Activity worked out at 100%.

In the case of `O=C(O)C[C@H]1CC[C@]2(CC1)COC1(OO2)C2CC3CC(C2)CC1C3` (some centres undefined), the Activity is listed as 100%.

Take `O=C(O)C[C@H]1CC[C@]2(CC1)COC1(CCCCC1)OO2`: the Activity was found to be 95%.

As for `O=C(O)[C@H]1CC[C@]2(CC1)OO[C@]1(O2)C2CC3CC(C2)CC1C3`, the Activity turned out to be 52%.

Regarding `O=C(O)c1ccc(C2CCC3(CC2)OOC2(O3)C3CC4CC(C3)CC2C4)cc1` (centres undefined), the Activity is 100%.

Turning to `O=C(O)C1CCC2(CC1)OOC1(OO2)C2CC3CC(C2)CC1C3` (centres undefined), the Activity is on record as 100%.

As to `O=C(O)c1ccc([C@H]2CC[C@]3(CC2)COC2(OO3)C3CC4CC(C3)CC2C4)cc1` (some centres undefined), the Activity stood at 100%.

For the molecule `O=C(O)[C@H]1CC[C@]2(CC1)COC1(CCCCC1)OO2`, the Activity stood at 100%.

As to `O=C(O)CC1CCC2(CC1)OOC1(CCCCC1)OO2`, the Activity is listed as 29%.

Consider `C[C@H]1[C@H](OC(=O)CCC(=O)O)O[C@@H]2O[C@@]3(C)CC[C@H]4[C@H](C)CC[C@@H]1[C@@]24OO3` [ARTESUNATE], for which the Activity is 30%.

In the case of `O=C(O)CC1CCC2(CC1)OCC1(OO2)C2CC3CC(C2)CC1C3` (centres undefined), the Activity is reported as 0%.

Turning to `O=C(O)c1ccc(C2CCC3(CC2)OOC2(OO3)C3CC4CC(C3)CC2C4)cc1` (centres undefined), the Activity is recorded as 92%.

For the molecule `O=C(O)CC1CCC2(CC1)OOC1(OO2)C2CC3CC(C2)CC1C3` (centres undefined), the Activity amounted to 100%.

The test system of another experiment is Fasciola hepatica. The experiment is described as follows: Antiparasitic activity against Fasciola hepatica infected in rat assessed as reduction in worm burden at 25 mg/kg, po administered as single dose measured after 6 days post treatment. It counts as functional. Also noted: scale not given: the % may be the effect or the level left. The method in brief:
as §1
On to `O=C(O)C[C@H]1CC[C@]2(CC1)COC1(OO2)C2CC3CC(C2)CC1C3` (some centres undefined), for which the Activity is 88%.

Turning to `O=C(O)c1ccc([C@H]2CC[C@]3(CC2)COC2(OO3)C3CC4CC(C3)CC2C4)cc1` (some centres undefined), the Activity is 0%.

With `O=C(O)CC1CCC2(CC1)OOC1(OO2)C2CC3CC(C2)CC1C3` (centres undefined), the Activity was 71%.

In a further experiment the test system is Fasciola hepatica. Briefly: Antiparasitic activity against Fasciola hepatica infected in rat assessed as cure rate at 25 mg/kg, po administered as single dose measured after 6 days post treatment. Also noted: dose 25 mg/kg. It counts as functional, organism-based. The method in brief:
as §1
As for `O=C(O)CC1CCC2(CC1)OOC1(OO2)C2CC3CC(C2)CC1C3` (centres undefined), the result was inactive.

Another experiment concerns Fasciola hepatica. Briefly: Antiparasitic activity against Fasciola hepatica infected in rat assessed as cure rate at 50 mg/kg, po administered as single dose measured after 6 days post treatment. More on the design: dose 50 mg/kg. It counts as functional, organism-based. A digest of the protocol: as §1
For the molecule `O=C(O)C[C@H]1CC[C@]2(CC1)COC1(OO2)C2CC3CC(C2)CC1C3` (some centres undefined), the result was Active.

For `O=C(O)c1ccc(C2CCC3(CC2)OOC2(O3)C3CC4CC(C3)CC2C4)cc1` (centres undefined), the result was inactive.

With `O=C(O)c1ccc([C@H]2CC[C@]3(CC2)COC2(OO3)C3CC4CC(C3)CC2C4)cc1` (some centres undefined), the outcome was Active.

In the case of `O=C(O)[C@H]1CC[C@]2(CC1)COC1(CCCCC1)OO2`, the result was inactive.

On to `O=C(O)CC1CCC2(CC1)OOC1(OO2)C2CC3CC(C2)CC1C3` (centres undefined), for which the outcome was Active.
